Measurements: ChEMBL document CHEMBL1141440, “Sesquiterpene lactones from the roots of Ferula varia and their cytotoxic activity” (J Nat Prod, 2007)
Converted amounts (≈) assume the structure as drawn.

Key:
[1] = target: ATP-dependent translocase ABCB1 (Homo sapiens, UniProt P08183); assay: Effect on P-glycoprotein expressed in KB-C2 cells assessed as increase in accumulation of rhodamine 123 at 50 uM; assay type: cell-based; conditions: kb-c2, 50 µM
Summary of the method: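 For P-gp substrate accumulation, KB-C2 cells were incubated 2 h with 20 µM rhodamine 123 plus sample, then washed and lysed in 0.1% Triton X-100 in PBS. Retained fluorescence was measured and accumulation expressed as a percentage increase.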

[2] = Cytotoxicity against multidrug-resistant human KB-C2 cells; assay type: functional, cell-based
Summary of the method: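 KB-C2, a multidrug-resistant KB subline, was maintained in DMEM with 10% FBS and 5 µM colchicine at 37 °C under humidified 5% CO2. Cytotoxicity was reported as IC50 in µg/mL.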

[3] = system: K562; assay: Cytotoxicity against multidrug-resistant human K562 cells; assay type: functional, cell-based; conditions: in the assay text read “human K562 cells” for “multidrug-resistant human K562 cells”
Summary of the method: (§1)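 K562/Adr cells, a doxorubicin-resistant leukemia line, were grown in RPMI1640 with 10% FBS and 0.5 µM doxorubicin at 37 °C under humidified 5% CO2. Cytotoxicity was expressed as IC50 in µg/mL.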

[4] = system: KB; assay: Cytotoxicity against human KB cells; assay type: functional, cell-based
Summary of the method: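 KB human epidermoid carcinoma cells were grown in DMEM with 10% FBS at 37 °C under humidified 5% CO2. Cytotoxicity was given as IC50 in µg/mL.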

[5] = Cytotoxicity against doxorubicin-resistant human K562/Adr cells; assay type: functional, cell-based; summary of the method: as §1
[6] = Cytotoxicity against multidrug-resistant human KB-C2 cells in presence of 2.5 uM colchicine; assay type: functional, cell-based
Summary of the method: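 KB-C2 cells were kept in DMEM with 10% FBS and 5 µM colchicine, then tested for cytotoxicity with 2.5 µM colchicine added during exposure to samples. IC50 was given in µg/mL.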

[7] = system: COLO 205; assay: Cytotoxicity against human COLO205 cells; assay type: functional, cell-based
Summary of the method: (§2)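 MCF7 breast and COLO205 colon carcinoma cells were cultured in RPMI1640 with 10% FBS at 37 °C in humidified 5% CO2-95% air. Cytotoxicity was read as IC50 in µg/mL.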

[8] = system: MCF7; assay: Cytotoxicity against human MCF7 cells; assay type: functional, cell-based; summary of the method: as §2

Chain of ATP-dependent translocase ABCB1 (P08183 whole entry): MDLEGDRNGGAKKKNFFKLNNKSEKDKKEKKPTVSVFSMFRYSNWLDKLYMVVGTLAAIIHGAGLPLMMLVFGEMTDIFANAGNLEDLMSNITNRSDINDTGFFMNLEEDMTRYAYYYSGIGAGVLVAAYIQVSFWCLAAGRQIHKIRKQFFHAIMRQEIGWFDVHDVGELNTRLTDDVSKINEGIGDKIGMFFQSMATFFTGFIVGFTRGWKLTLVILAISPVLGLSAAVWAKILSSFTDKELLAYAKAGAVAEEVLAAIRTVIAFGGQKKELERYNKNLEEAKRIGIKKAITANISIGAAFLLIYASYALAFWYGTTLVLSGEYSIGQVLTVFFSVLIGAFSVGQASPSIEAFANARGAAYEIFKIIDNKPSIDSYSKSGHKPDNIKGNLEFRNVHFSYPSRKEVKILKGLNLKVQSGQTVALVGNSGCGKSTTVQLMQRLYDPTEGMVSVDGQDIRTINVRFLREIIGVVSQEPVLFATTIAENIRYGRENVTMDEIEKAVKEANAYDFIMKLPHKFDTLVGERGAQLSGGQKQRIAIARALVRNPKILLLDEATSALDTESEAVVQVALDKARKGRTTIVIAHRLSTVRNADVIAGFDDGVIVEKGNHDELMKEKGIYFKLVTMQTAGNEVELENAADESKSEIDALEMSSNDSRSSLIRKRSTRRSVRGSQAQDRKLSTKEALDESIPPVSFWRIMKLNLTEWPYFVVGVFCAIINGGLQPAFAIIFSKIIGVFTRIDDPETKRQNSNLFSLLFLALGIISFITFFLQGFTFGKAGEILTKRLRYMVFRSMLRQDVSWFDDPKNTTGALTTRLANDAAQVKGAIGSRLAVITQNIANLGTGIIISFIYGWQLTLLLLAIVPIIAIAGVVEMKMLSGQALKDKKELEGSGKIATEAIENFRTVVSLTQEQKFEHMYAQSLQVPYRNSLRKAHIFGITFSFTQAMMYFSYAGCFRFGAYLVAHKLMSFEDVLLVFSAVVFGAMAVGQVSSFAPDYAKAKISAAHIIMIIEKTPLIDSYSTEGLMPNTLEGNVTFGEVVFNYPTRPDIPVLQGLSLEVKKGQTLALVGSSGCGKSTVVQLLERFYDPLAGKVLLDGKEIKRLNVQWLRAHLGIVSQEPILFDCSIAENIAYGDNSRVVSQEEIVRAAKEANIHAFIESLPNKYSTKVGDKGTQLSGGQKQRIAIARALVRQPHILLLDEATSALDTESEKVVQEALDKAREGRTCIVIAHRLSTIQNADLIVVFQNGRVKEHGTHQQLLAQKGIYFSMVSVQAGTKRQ

Activity [1] | SMILES | IC50 [2] | IC50 [3] | IC50 [4] | IC50 [5] | IC50 [6] | IC50 [7] | IC50 [8]
169% | C=C1[C@H]2O[C@H]2[C@@H](OC(=O)/C(C)=C/C)[C@@]2(C)CC[C@@H]3[C@@H](OC(=O)[C@@]3(O)COC(=O)/C(C)=C\C)[C@H]12 | 98 µg/mL (≈ 213 µM) | > 100 µg/mL | 91.4 µg/mL (≈ 198 µM) | > 100 µg/mL | 48.3 µg/mL | > 100 µg/mL | > 100 µg/mL
 | COc1cccc2c1C(=O)c1c(O)c3c(c(O)c1C2=O)C[C@@](O)(C(=O)CO)C[C@@H]3O[C@H]1C[C@H](N)[C@H](O)[C@H](C)O1 [DOXORUBICIN] | > 100 µg/mL | 0.45 µg/mL (≈ 0.828 µM) | 0.22 µg/mL (≈ 0.405 µM) | 15.3 µg/mL (≈ 28.1 µM) |  |  | 
114% | C/C=C(\C)C(=O)O[C@H]1C[C@](C)(O)C2CC=C(C)[C@H]2[C@@H]2OC(=O)[C@H](C)[C@@H]21 (some centres not stated) | > 100 µg/mL | > 100 µg/mL | > 100 µg/mL | > 100 µg/mL | 25.4 µg/mL | > 100 µg/mL | > 100 µg/mL
 | C=C1C(=O)O[C@@H]2[C@H]1CC[C@]1(C)[C@H](OC(=O)/C(C)=C/C)C=CC(=C)[C@@H]21 [DEHYDROOOPODIN] | 56.9 µg/mL (≈ 173 µM) | 36.8 µg/mL (≈ 112 µM) | 46.1 µg/mL (≈ 140 µM) | > 100 µg/mL | 55.8 µg/mL |  | 
 | C=C1[C@@H](OC(=O)C(C)CC)C=C[C@@]2(C)CC[C@@H]3[C@@H](OC(=O)[C@@H]3C)[C@H]12 (some centres not stated) | > 100 µg/mL | > 100 µg/mL | > 100 µg/mL | > 100 µg/mL |  | > 100 µg/mL | > 100 µg/mL
 | C=C1C=C[C@@H](OC(=O)/C(C)=C/C)[C@@]2(C)CC[C@@H]3[C@@H](OC(=O)[C@@H]3C)[C@H]12 [OOPODIN] | 24.7 µg/mL (≈ 74.8 µM) | 35.1 µg/mL (≈ 106 µM) | 34.7 µg/mL (≈ 105 µM) | 25.4 µg/mL (≈ 76.9 µM) | 13.8 µg/mL |  | 
 | C=C1C=C[C@@H](OC(=O)/C(C)=C/C)[C@@]2(C)CC[C@@H]3[C@@H](OC(=O)[C@]3(C)O)[C@H]12 | > 100 µg/mL | > 100 µg/mL | > 100 µg/mL | > 100 µg/mL |  | > 100 µg/mL | > 100 µg/mL
